Data set [1] deals with MAP kinase p38 (Mus musculus) (UniProt P47811+O08911+Q9WUI1+Q9Z1B7). Put plainly: Inhibition of LPS-induced p38 phosphorylation in ICR mouse MPM cells at 10 uM incubated for 2 hrs prior to LPS-challenge measured after 1 hr by Western blot analysis. It counts as cell-based. In a few lines: (§1)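 Primary peritoneal macrophages from ICR mice plated at 1.2 × 10⁶/plate overnight. Pretreated with DMSO or compound for 2 h, then LPS 10 ng/mL for 1 h. Cells lysed; 40–60 µg lysate run on 10% SDS-PAGE and blotted to nitrocellulose. Blocked in TBS pH 7.6 with 0.05% Tween 20 and 5% milk. Probed for IκB, p-JNK, p-ERK, p-p38 against GAPDH or the total protein. Detection by HRP secondary and ECL. Optical density given as % of control.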
Background: In western blotting, separated proteins are transferred to a membrane and probed.

Data set [2] deals with RAW264.7. Put plainly: Antiinflammatory activity in mouse RAW264.7 cells assessed as inhibition of LPS-induced IL6 release incubated for 2 hrs prior to LPS-challenge measured after 22 hrs by ELISA. It counts as functional, cell-based. In a few lines:
(§2)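 Pretreated with compound or DMSO vehicle for 2 h (screen at 10 µM; dose series 1, 5, 10 µM), then LPS 0.5 µg/mL for 22 h. Medium IL-6 measured by ELISA, normalized to cellular total protein, expressed as % of LPS control. Mean ± SE of 3–6 independent experiments.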
(An ELISA detects its analyte on a solid surface through an enzyme-linked reagent.)

Data set [3] has as its system RAW264.7. The data set can be described thus: Cytotoxicity against mouse RAW264.7 cells. It counts as cell-based.
Data set [4] deals with RAW264.7. Put plainly: Antiinflammatory activity in mouse RAW264.7 cells assessed as inhibition of LPS-induced IL6 release at 10 uM incubated for 2 hrs prior to LPS-challenge measured after 22 hrs by ELISA relative to LPS-treated control. It counts as functional. In outline: as §2
The test system of data set [5] is MPM. Put plainly: Inhibition of LPS-induced JNK phosphorylation in ICR mouse MPM cells incubated for 2 hrs prior to LPS-challenge measured after 1 hr by Western blot analysis. It counts as cell-based. In a few lines:
as §1

Data set [6] concerns Mus musculus. The data set can be described thus: Toxicity in C57BL/6 mouse assessed as decrease in body weight at 20 mg/kg, ip after 3 days. It counts as organism-based. The arrangement: dose 20 mg/kg, route intraperitoneal. Conditions: in vivo, 72 h. In a few lines:
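Male C57BL/6 mice (18–22 g) given compound ip at 20 mg/kg, prepared at 2 mg/mL in water with macrogol 15 hydroxystearate (5–10%) ± MCT (0.5–2%). Vehicle was 10% solubilizer with 2% MCT. LPS 20 mg/kg iv given 15 min later. Body weight and survival recorded every 24 h for 7 days; n = 10 per group.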

Data set [7] has as its system MPM. Put plainly: Inhibition of NFkappaB activation in ICR mouse MPM cells assessed as inhibition of LPS-induced IkappaB degradation at 10 uM incubated for 2 hrs prior to LPS-challenge measured after 1 hr by Western blot analysis. It counts as cell-based. In a few lines:
as §1

Data set [8] relates to MPM. The data set can be described thus: Inhibition of NFkappaB activation in ICR mouse MPM cells assessed as inhibition of LPS-induced IkappaB degradation incubated for 2 hrs prior to LPS-challenge measured after 1 hr by Western blot analysis. It counts as cell-based. In outline: as §1
Data set [9] deals with MPM. Put plainly: Inhibition of LPS-induced ERK phosphorylation in ICR mouse MPM cells at 10 uM incubated for 2 hrs prior to LPS-challenge measured after 1 hr by Western blot analysis. It counts as cell-based. In outline:
as §1

Data set [10] relates to Mus musculus. Put plainly: Antiinflammatory activity in C57BL/6 mouse assessed as protection against LPS-induced septic death by measuring survival at 15 mg/kg, ip administered 15 mins prior to LPS challenge measured after 7 days relative to vehicle-treated control. It counts as functional. Conditions: route intraperitoneal. In outline: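 Male C57BL/6 mice (18–22 g), n = 10 per group, given compound ip 15 min before LPS (20 mg/kg, iv). Compound at 2 mg/mL in water with macrogol 15 hydroxystearate (5–10% final) ± medium-chain triglycerides (0.5–2% final), dissolved at 37 °C. Vehicle was 10% solubilizer plus 2% MCT. Survival and body weight recorded every 24 h for 7 days.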

Data set [11] deals with MPM. Put plainly: Inhibition of LPS-induced JNK phosphorylation in ICR mouse MPM cells at 10 uM incubated for 2 hrs prior to LPS-challenge measured after 1 hr by Western blot analysis. It counts as cell-based. In a few lines:
as §1

Data set [12] relates to MPM. Put plainly: Inhibition of LPS-induced ERK phosphorylation in ICR mouse MPM cells incubated for 2 hrs prior to LPS-challenge measured after 1 hr by Western blot analysis. It counts as cell-based. In outline:
as §1

This passage reports inhibition, IC50 and Activity results from ChEMBL document CHEMBL2384994, “Discovery and evaluation of piperid-4-one-containing mono-carbonyl analogs of curcumin as anti-inflammatory agents” (Bioorg Med Chem, 2013).

The source made the active and inactive calls. The calls are words filed in the database; no cut-off is given here.

As to `O=C1/C(=C/c2ccc(O)cc2)CNC/C1=C\c1ccc(O)cc1`, in [1], the inhibition entry was “inactive”.

For the molecule `O=C1/C(=C/c2cccc(O)c2)CNC/C1=C\c1cccc(O)c1`, in data set [2], the IC50 was determined as 4190 nM and the inhibition result was “Dose-dependent effect”. Also, the Activity entry in data set [3] is “Non-toxic”.

Take `CN1C/C(=C\c2ccccc2F)C(=O)/C(=C/c2ccccc2F)C1`: the inhibition entry in data set [4] is “Active”.

Take `COc1ccc(/C=C2\CNC/C(=C\c3ccc(OC)c(OC)c3)C2=O)cc1OC`: the IC50 in data set [2] was found to be 2680 nM. In addition, the inhibition entry in data set [2], in data set [5], in [8] and in data set [12] was “Dose-dependent effect” in each case. In addition, the Activity result is recorded as “Toxic” in [6], 60% in [10] and “Non-toxic” in [3]. In addition, the inhibition entry in data set [7], in data set [9] and in [11] was “Active” throughout. Besides, in data set [4], the inhibition at 10 µM came to 98%.

For the molecule `CCCN1C/C(=C\c2ccc(OC)c(OC)c2)C(=O)/C(=C/c2ccc(OC)c(OC)c2)C1`, in [2], the IC50 turned out to be 2040 nM. In addition, in [2], the inhibition entry is “Dose-dependent effect”. The inhibition entry in data set [1], in [7], in data set [9] and in data set [11] was “inactive” throughout. For the same molecule, the inhibition at 10 µM in data set [4] is 90%. Also, in [3], the Activity result was “Non-toxic”.

Turning to `O=C1/C(=C/c2ccc(O)c(O)c2)CC/C1=C\c1ccc(O)c(O)c1`, in data set [4], the inhibition entry was “Active”.

Consider `O=C1/C(=C/c2ccccc2F)CNC/C1=C\c1ccccc1F`, for which the inhibition entry in data set [4] was “Active”.

For `COc1ccc(/C=C2\CN(C)C/C(=C\c3ccc(OC)c(OC)c3)C2=O)cc1OC`, the inhibition at 10 µM in data set [4] amounted to 90%.

For `CCN1C/C(=C\c2ccccc2Br)C(=O)/C(=C/c2ccccc2Br)C1`, the inhibition result in data set [4] was “Active”.

Regarding `O=C(/C=C/c1ccc(O)c(O)c1)/C=C/c1ccc(O)c(O)c1`, the inhibition entry in [4] was “Active”.

Regarding `COc1cc(/C=C/C(=O)CC(=O)/C=C/c2ccc(O)c(OC)c2)ccc1O`, the inhibition entry in [11] was “Active”.

For the molecule `COc1cc(/C=C2\CNC/C(=C\c3cc(OC)c(OC)c(OC)c3)C2=O)cc(OC)c1OC`, in data set [2], the 50% inhibitory concentration (IC50) is below 1000 nM. For the same molecule, the inhibition result in [2], in [8] and in data set [12] was “Dose-dependent effect” throughout. Moreover, the values for the Activity entry in data set [6], in [10] and in data set [3] were “Toxic”, 80% and “Non-toxic”, respectively. The inhibition entry in [7] and in data set [9] was “Active” in each case. Besides, the inhibition at 10 µM in [4] was 96%.

As to `CCCN1C/C(=C\c2ccccc2Cl)C(=O)/C(=C/c2ccccc2Cl)C1`, the inhibition entry in data set [4] is “Active”.

With `CN1C/C(=C\c2ccc(F)cc2)C(=O)/C(=C/c2ccc(F)cc2)C1`, the inhibition entry in [4] was “Active”.

As for `O=C1/C(=C/c2ccc(O)c(O)c2)CCC/C1=C\c1ccc(O)c(O)c1`, the inhibition entry in [4] was “Active”.

Usually inhibition stands for the share of the control response that was lost under treatment. As a reminder, the IC50 is the concentration that gives 50% inhibition.
